Tests used:
[1] = Cytotoxicity against CHL cells assessed as chromatid gap at 825 ug/ml preincubated for 6 hrs followed by 18 hrs incubation in fresh medium in absence of S9 fraction by Giemsa-staining-based microscopic analysis; assay type: toxicity, cell-based, Cricetulus griseus; conditions: chinese hamster
Salmonella typhimurium [2] = experiment: Genotoxicity in Salmonella typhimurium TA100 assessed as number of revertant colonies per plate at 556 ug/plate after 20 mins in absence of S9 fraction by Ames test (reference value: 123); assay type: toxicity, organism-based; conditions: salmonella enterica subsp. enterica serovar typhimurium
Salmonella typhimurium [3] = experiment: Genotoxicity in Salmonella typhimurium TA100 assessed as number of revertant colonies per plate at 1667 ug/plate after 20 mins in absence of S9 fraction by Ames test (reference value: 123); assay type: toxicity, organism-based; conditions: salmonella enterica subsp. enterica serovar typhimurium
Salmonella typhimurium [4] = experiment: Genotoxicity in Salmonella typhimurium TA1535 assessed as number of revertant colonies per plate at 20.6 ug/plate after 20 mins in absence of S9 fraction by Ames test (reference value: 15); assay type: toxicity, organism-based; conditions: salmonella enterica subsp. enterica serovar typhimurium
Escherichia coli [5] = experiment: Genotoxicity in Escherichia coli WP2uvrA assessed as number of revertant colonies per plate at 1667 ug/plate after 20 mins in absence of S9 fraction by Ames test (reference value: 24); assay type: toxicity; conditions: s9, 20 min
Escherichia coli [6] = experiment: Genotoxicity in Escherichia coli WP2uvrA assessed as number of revertant colonies per plate at 5000 ug/plate after 20 mins in absence of S9 fraction by Ames test (reference value: 24); assay type: toxicity; conditions: s9, 20 min
Salmonella typhimurium [7] = experiment: Genotoxicity in Salmonella typhimurium TA98 assessed as number of revertant colonies per plate at 1667 ug/plate after 20 mins in absence of S9 fraction by Ames test (reference value: 21); assay type: toxicity, organism-based; conditions: salmonella enterica subsp. enterica serovar typhimurium
Salmonella typhimurium [8] = experiment: Genotoxicity in Salmonella typhimurium TA1537 assessed as number of revertant colonies per plate at 61.7 ug/plate after 20 mins in absence of S9 fraction by Ames test (reference value: 9); assay type: toxicity, organism-based; conditions: salmonella enterica subsp. enterica serovar typhimurium
Salmonella typhimurium [9] = experiment: Genotoxicity in Salmonella typhimurium TA1537 assessed as number of revertant colonies per plate at 185 ug/plate after 20 mins in absence of S9 fraction by Ames test (reference value: 9); assay type: toxicity, organism-based; conditions: salmonella enterica subsp. enterica serovar typhimurium
Salmonella typhimurium [10] = experiment: Genotoxicity in Salmonella typhimurium TA100 assessed as number of revertant colonies per plate at 556 ug/plate after 20 mins in presence of S9 fraction by Ames test (reference value: 142); assay type: toxicity, organism-based; conditions: salmonella enterica subsp. enterica serovar typhimurium
Salmonella typhimurium [11] = experiment: Genotoxicity in Salmonella typhimurium TA100 assessed as number of revertant colonies per plate at 1667 ug/plate after 20 mins in presence of S9 fraction by Ames test (reference value: 142); assay type: toxicity, organism-based; conditions: salmonella enterica subsp. enterica serovar typhimurium
Salmonella typhimurium [12] = experiment: Genotoxicity in Salmonella typhimurium TA100 assessed as number of revertant colonies per plate at 5000 ug/plate after 20 mins in presence of S9 fraction by Ames test (reference value: 142); assay type: toxicity, organism-based; conditions: salmonella enterica subsp. enterica serovar typhimurium
Salmonella typhimurium [13] = experiment: Genotoxicity in Salmonella typhimurium TA1535 assessed as number of revertant colonies per plate at 61.7 ug/plate after 20 mins in presence of S9 fraction by Ames test (reference value: 13); assay type: toxicity, organism-based; conditions: salmonella enterica subsp. enterica serovar typhimurium
Salmonella typhimurium [14] = experiment: Genotoxicity in Salmonella typhimurium TA98 assessed as number of revertant colonies per plate at 20.6 ug/plate after 20 mins in presence of S9 fraction by Ames test (reference value: 26); assay type: toxicity, organism-based; conditions: salmonella enterica subsp. enterica serovar typhimurium
Salmonella typhimurium [15] = experiment: Genotoxicity in Salmonella typhimurium TA98 assessed as number of revertant colonies per plate at […] ug/plate after 20 mins in presence of S9 fraction by Ames test (reference value: 26); assay type: toxicity, organism-based; conditions: salmonella enterica subsp. enterica serovar typhimurium
Salmonella typhimurium [16] = experiment: Genotoxicity in Salmonella typhimurium TA1537 assessed as number of revertant colonies per plate at 185 ug/plate after 20 mins in presence of S9 fraction by Ames test (reference value: 15); assay type: toxicity, organism-based; conditions: salmonella enterica subsp. enterica serovar typhimurium
[17] = Cytotoxicity against CHL cells assessed as growth rate at 211 ug/ml preincubated for 6 hrs followed by 18 hrs incubation in fresh medium in absence of S9 fraction by MTT assay relative to control; assay type: toxicity, cell-based, Cricetulus griseus; conditions: chinese hamster, read-out: Activity
[18] = Cytotoxicity against CHL cells assessed as growth rate at 2.16 ug/ml preincubated for 6 hrs followed by 18 hrs incubation in fresh medium in presence of S9 fraction by MTT assay relative to control; assay type: toxicity, cell-based, Cricetulus griseus; conditions: chinese hamster, read-out: Activity
[19] = Cytotoxicity against CHL cells assessed as growth rate at 1320 ug/ml preincubated for 6 hrs followed by 18 hrs incubation in fresh medium in presence of S9 fraction by MTT assay relative to control; assay type: toxicity, cell-based, Cricetulus griseus; conditions: chinese hamster, read-out: Activity
[20] = Cytotoxicity against CHL cells assessed as growth rate at 13.5 ug/ml after 24 hrs in absence of S9 fraction by MTT assay relative to control; assay type: toxicity, cell-based, Cricetulus griseus; conditions: chinese hamster, read-out: Activity
[21] = Cytotoxicity against CHL cells assessed as growth rate at 33.8 ug/ml after 24 hrs in absence of S9 fraction by MTT assay relative to control; assay type: toxicity, cell-based, Cricetulus griseus; conditions: chinese hamster, read-out: Activity
[22] = Cytotoxicity against CHL cells assessed as growth rate at 1320 ug/ml after 24 hrs in absence of S9 fraction by MTT assay relative to control; assay type: toxicity, cell-based, Cricetulus griseus; conditions: chinese hamster, read-out: Activity
[23] = Cytotoxicity against CHL cells assessed as growth rate at 3300 ug/ml after 24 hrs in absence of S9 fraction by MTT assay relative to control; assay type: toxicity, cell-based, Cricetulus griseus; conditions: chinese hamster, read-out: Activity
[24] = Cytotoxicity against CHL cells assessed as structural aberrations at 1650 ug/ml preincubated for 6 hrs followed by 18 hrs incubation in fresh medium in absence of S9 fraction by Giemsa-staining-based microscopic analysis; assay type: toxicity, cell-based, Cricetulus griseus; conditions: chinese hamster
[25] = Cytotoxicity against CHL cells assessed as structural aberrations at 825 ug/ml after 24 hrs by Giemsa-staining-based microscopic analysis; assay type: toxicity, cell-based, Cricetulus griseus; conditions: chinese hamster
[26] = Cytotoxicity against CHL cells assessed as chromatid gap at 825 ug/ml after 24 hrs by Giemsa-staining-based microscopic analysis; assay type: toxicity, cell-based, Cricetulus griseus; conditions: chinese hamster
[27] = Cytotoxicity against CHL cells assessed as chromatid gap at 3300 ug/ml after 24 hrs by Giemsa-staining-based microscopic analysis; assay type: toxicity, cell-based, Cricetulus griseus; conditions: chinese hamster
[28] = Cytotoxicity against human CCD-1059SK cells assessed as reduction in cell viability up to 1 mM after 24 hrs by neutral red method; assay type: toxicity, cell-based
Outline: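 CCD-1059SK skin fibroblasts, passages 10–20, grown in DMEM with 10% FBS at 37 °C under 5% CO2. Pre-incubated 24 h after plating, then exposed 24 h to 0, 10, 100 or 1000 µM, diluted into medium from distilled water. Viability read by Neutral Red assay.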

Rattus norvegicus = species on record: Rattus norvegicus; experiment: Cytotoxicity against Wistar rat […] assessed as morphological change up to 1 mM after 24 hrs by inverted microscopic analysis; assay type: toxicity
Outline: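 Hepatic stellate cells isolated from male Wistar rats (300–350 g), identified by star-like shape and vitamin A autofluorescence, purity >95%. Plated at 5 × 10^5 cells/ml in DMEM with 10% FBS for 2 days, then kept serum-free 24 h at 37 °C. Exposed 24 h to 0, 10, 100 or 1000 µM in DMEM. Morphology checked by inverted microscopy.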

[29] = Hydrolytic stability of compound in D2O at pH 1 to 2 by 31P NMR spectroscopy; assay type: physicochemical; conditions: buffer
[30] = Cytotoxicity against CHL cells assessed as number of cells with numerical aberrations at 825 ug/ml preincubated for 6 hrs followed by 18 hrs incubation in fresh medium in presence of S9 fraction by Giemsa-staining-based microscopic analysis relative to control; assay type: toxicity, cell-based, Cricetulus griseus; conditions: chinese hamster

With COP(=O)(CCC(N)C(=O)O)Oc1cccc(CC(=O)O)c1 (stereo unspecified) as the molecule, how does the Activity [1] read?
The Activity was 1%.

What about the Activity (Salmonella typhimurium [2]) of the same molecule?
The Activity was 118.

What about the Activity (Salmonella typhimurium [3]) of the same molecule?
Its Activity is 131.

What about the Activity (Salmonella typhimurium [4]) of the same molecule?
The Activity was 15.

What about the Activity (Escherichia coli [5]) of the same molecule?
Its Activity is 29.

What about the Activity (Escherichia coli [6]) of the same molecule?
Its Activity is 29.

And the Activity (Salmonella typhimurium [7])?
Its Activity is 23.

And the Activity (Salmonella typhimurium [8])?
Its Activity is 12.

And the Activity (Salmonella typhimurium [9])?
The Activity was 12.

And the Activity (Salmonella typhimurium [10])?
Its Activity is 129.

And the Activity (Salmonella typhimurium [11])?
Its Activity is 131.

What about the Activity (Salmonella typhimurium [12]) of the same molecule?
Its Activity is 125.

And the Activity (Salmonella typhimurium [13])?
The Activity was 9.

What about the Activity (Salmonella typhimurium [14]) of the same molecule?
The Activity was 29.

What about the Activity (Salmonella typhimurium [15]) of the same molecule?
Its Activity is 25.

And the Activity (Salmonella typhimurium [16])?
The Activity was 12.

What about the viability at 18 h, 211 ug/ml [17] of the same molecule?
The viability at 18 h, 211 ug/ml was 101%.

And the viability at 18 h, 2.16 ug/ml [18]?
Its viability at 18 h, 2.16 ug/ml is 101%.

What about the viability at 18 h, 1320 ug/ml [19] of the same molecule?
The viability at 18 h, 1320 ug/ml was 95.7%.

And the viability at 24 h, 13.5 ug/ml [20]?
The viability at 24 h, 13.5 ug/ml was 103%.

And the viability at 24 h, 33.8 ug/ml [21]?
Its viability at 24 h, 33.8 ug/ml is 105%.

And the viability at 24 h, 1320 ug/ml [22]?
Its viability at 24 h, 1320 ug/ml is 92.6%.

What about the viability at 24 h, 3300 ug/ml [23] of the same molecule?
Its viability at 24 h, 3300 ug/ml is 79.5%.

And the Activity [24]?
Its Activity is 0%.

What about the Activity [25] of the same molecule?
The Activity was 0%.

And the Activity [26]?
Its Activity is 0%.

What about the Activity [27] of the same molecule?
Its Activity is 0%.

And the Activity [28]?
Its Activity is “Non-Toxic”.

What about the Activity (Rattus norvegicus) of the same molecule?
Its Activity is “Non-Toxic”.

What about the Stability [29] of the same molecule?
The Stability was “Stable”.

What about the Activity [30] of the same molecule?
The Activity was 1%.

Reference: ChEMBL document CHEMBL3856258, “Phosphonate-based irreversible inhibitors of human γ-glutamyl transpeptidase (GGT). GGsTop is a non-toxic and highly selective inhibitor with critical electrostatic interaction with an active-site residue Lys562 for enhanced inhibitory activity” (Bioorg Med Chem, 2016)
